KCNK3 block: human KCNK3 channel inhibitors, primary screen, CHO cells, FluxOR thallium flux, B-score; Potassium channel subfamily K member 3 (Homo sapiens), O14649; FluxOR fluorescence; hits give low values; B-score at 10 µM; actives 0.84% (n = 340,000); AID 602410, 2012;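 active = B-score under library mean minus 4 SD, starting fluorescence ratio at most library mean plus 5 SD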;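 also: more negative B-score means stronger inhibition of thallium flux through KCNK3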
Target sequence (O14649 whole entry, looked up): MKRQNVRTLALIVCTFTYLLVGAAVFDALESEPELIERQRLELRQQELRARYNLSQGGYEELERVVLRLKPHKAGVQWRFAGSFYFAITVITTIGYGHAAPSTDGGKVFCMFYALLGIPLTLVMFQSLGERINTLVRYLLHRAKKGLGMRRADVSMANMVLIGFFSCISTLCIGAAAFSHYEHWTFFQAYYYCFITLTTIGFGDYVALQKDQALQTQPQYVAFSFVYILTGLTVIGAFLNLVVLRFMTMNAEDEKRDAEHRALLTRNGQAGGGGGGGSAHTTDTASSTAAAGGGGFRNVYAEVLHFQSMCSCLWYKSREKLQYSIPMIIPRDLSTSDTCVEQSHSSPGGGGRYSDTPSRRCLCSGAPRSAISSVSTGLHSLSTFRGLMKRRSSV
KCNQ1 inh: inhibitors of human KCNQ1 channel, primary screen, cell-based, thallium flux, high-throughput | AID 2642, 2010 | B-score at 10 µM | actives 1.3% (n = 310,000) | Potassium voltage-gated channel subfamily KQT member 1 (Homo sapiens), P51787 | CHO-K1 KCNQ1, FluxOR thallium flux fluorescence; hits give high values;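 active = compounds whose thallium flux B-score, printed positive for inhibition, exceeds three library SD while starting fluorescence stays within three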;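 also: channel opened by potassium depolarization with thallium stimulus after 20 min compound exposure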
KCNK9 block: KCNK9 potassium channel inhibitors, primary screen, HEK293 cells, thallium flux. Potassium channel subfamily K member 9 (Homo sapiens), Q9NPC2. FluxOR thallium flux fluorescence; hits give low values. B-score at 10 µM. actives 1.2% (n = 310,000);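 active = ratio B-score over 3 SD below the library mean, with starting fluorescence within 5 SD of its mean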;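 also: negative B-score means less thallium flux so channel inhibition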
KCNQ1 act: potentiators or activators of KCNQ1 channel, primary screen, cell-based, thallium flux, high-throughput | Potassium voltage-gated channel subfamily KQT member 1 (Homo sapiens), P51787 | CHO-K1 KCNQ1, thallium flux FluxOR fluorescence; hits give high values | B-score at 10 µM | actives 0.35% (n = 310,000);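 active = fluorescence ratio B-score, a plate-corrected score, at least three library SD, with initial intensity B-score within 5 SD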
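Assay system: CHO-K1 cells stably expressing KCNQ1. Medium: assay buffer for compound exposure, DMSO matched across wells. Timing: 37 °C overnight plating, 90-min dark dye load, 20-min compound pretreatment. Signal: kinetic FluxOR fluorescence, 10 s baseline plus 110 s post-stimulus.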
hERG protect: hERG rescue from dofetilide block, primary screen, cell-based, CHO-hERG, FluxOR thallium flux, dofetilide IC70. activation (rescue from dofetilide block), less the hit threshold, % at 10 µM. dofetilide IC70 present. Voltage-gated inwardly rectifying potassium channel KCNH2 (Homo sapiens), Q12809. AID 1511, 2009. actives 0.51% (n = 310,000);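 active = activation above the mean of controls blocked by dofetilide plus 5 SD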;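 also: thallium influx through hERG after potassium depolarization seen as dye fluorescence rise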
Kir21 block: inhibitors of mouse Kir2.1 inward-rectifier potassium channel; Inward rectifier potassium channel 2 (Mus musculus), P35561; HEK293-Kir2.1, FluxOR thallium flux fluorescence; hits give low values; B-score at 10 µM; actives 0.85% (n = 310,000);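 active = fluorescence ratio B-score at or below minus 3 SD of library scores, with starting-brightness B-score within 2 SD, cut at about -4.2 in these data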;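 also: channel flux triggered by added potassium and thallium sulfate stimulus; B-score of peak minus minimum fluorescence over baseline after thallium stimulus; more negative B-score means stronger Kir2.1 block with less thallium influx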
KCNQ1 block val: KCNQ1 potassium channel inhibitors, confirmation, cell-based, Tl flux, duplicate; shares compounds with KCNQ1 inh; KCNQ1 cell line, FluxOR thallium flux fluorescence; actives 93% (n = 1,600); inhibition, % at 10 µM;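 active = primary screen active, with duplicate mean exceeding buffer control mean plus 3 SD of buffer wells, cut at about 28% in these data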
CHO Tl flux: thallium flux effects in parental CHO cells, counter-screen for KCNQ1 inhibitor project, cell-based, Tl flux. shares compounds with KCNQ1 inh. fluorescence ratio (Tl flux) at 10 µM. parental CHO-K1, FluxOR thallium flux fluorescence ratio; hits give low values; zero means no signal rise above baseline. AID 588366, 2011. actives 21% (n = 1,600);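 active = mean of duplicate thallium-flux fluorescence ratios in parental host cells more than 5 SD below the buffer control mean, cut at about 0.38 in these data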;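 also: ratio is peak minus minimum fluorescence divided by baseline fluorescence; actives read low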
KCNQ1 APC inh: KCNQ1 channel inhibitors, confirmation, orthogonal assay, cell-based, automated electrophysiology; calls only at 10 µM; shares compounds with KCNQ1 inh; KCNQ1-CHO cells, automated patch clamp current; actives 20% (n = 490);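 active = KCNQ1 current drop exceeding 3 SD of negative control wells, seen in both duplicate runs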;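 also: steady state current during a 2 s step from -80 to +40 mV; negative values mean current inhibition and positive values mean potentiation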
KCNQ2 spec: KCNQ2 channel inhibition, selectivity assay for KCNQ1 inhibitor project, cell-based; KCNQ2 cells, FluxOR thallium flux fluorescence; actives 71% (n = 1,600); AID 651746, 2012; inhibition, % at 10 µM; shares compounds with KCNQ1 inh;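 active = mean percent inhibition of the KCNQ2 thallium signal more than 5 SD above the buffer-only control wells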;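 also: KCNQ2 expressed in CHO cells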
KCNQ1-KCNE1 inh: KCNQ1/KCNE1 channel inhibition, selectivity assay for KCNQ1 inhibitor project, CHO-K1 cells, thallium flux, FluxOR | FluxOR thallium flux fluorescence | actives 77% (n = 1,600) | inhibition, % at 10 µM | shares compounds with KCNQ1 inh;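 active = mean percent inhibition of duplicate wells above the buffer-only control mean plus 3 SD of those controls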
Each line names hits and unclear results; the compound was inactive in the other large screens (follow-up assays come after a bar, where shown). An excerpt weighted towards active compounds, which were near 3.7% of everything screened.

CCOC(=O)C1=C(C)NC(C)=C(C(=O)OCC)C1/C=C/c1ccccc1	none
COc1ccc(C(=O)NCc2nnc(SCC(=O)NC3CCCCC3)o2)cc1	none
Cc1ccc(CN(C)C(=O)c2cc(COc3ccc(F)cc3Cl)on2)o1	none
Cc1ccccc1OCCCCn1cnc2ccccc21	KCNQ1 inh 9 | KCNQ1 block val 136 | CHO Tl flux inactive | KCNQ1 APC inh inactive | KCNQ2 spec 100% | KCNQ1-KCNE1 inh 59%
COc1ccc(N2CCN(C(=O)CNC(=O)c3cccc(Br)c3)CC2)cc1	none
O=[N+]([O-])c1ccc(O)c(/C=N/n2c(CO)nc3ccccc32)c1	none
Cn1c2c(c(=O)n(C)c1=O)C(C(F)(F)F)(C(F)(F)F)N=C(c1ccc(Cl)cc1)N2	KCNQ1 inh 7 | KCNQ1 block val 62 | CHO Tl flux inactive | KCNQ2 spec inactive | KCNQ1-KCNE1 inh inactive
COC(=O)c1ccc([C@H](NC(=O)c2ccco2)[C@]2(C)C[C@H]2C2CCCCC2)cc1	KCNQ1 inh 6 | KCNQ1 block val 122 | CHO Tl flux 0.34 | KCNQ2 spec 107% | KCNQ1-KCNE1 inh 168%
CCCSc1nsc(NC(=O)Nc2ccc(F)cc2F)n1	KCNQ1 inh 11 | KCNQ1 block val 58.5 | CHO Tl flux inactive | KCNQ2 spec inactive | KCNQ1-KCNE1 inh inactive
CC1(C)CC(=O)C2=C(C1)Nc1ccccc1NC2	KCNQ1 inh 7 | KCNQ1 block val inactive | CHO Tl flux inactive | KCNQ2 spec inactive | KCNQ1-KCNE1 inh inactive
CN(C(=O)CSc1nnc(-c2ccccc2F)n1N)C1CCCCC1	none (no result: KCNQ1 inh, KCNK9 block, KCNQ1 act, hERG protect, Kir21 block)
COc1ccc(CCC(C)NCCc2ccc(Cl)cc2Cl)cc1 (stereo not drawn)	KCNQ1 inh 14, Kir21 block -13 | KCNQ1 block val 99 | CHO Tl flux inactive | KCNQ2 spec 96% | KCNQ1-KCNE1 inh 106%
S=c1[nH]nc(-c2ccccc2Cl)n1Cc1ccccc1	none
Cc1ccc(CNC(=S)NC2CCC(C(C)(C)C)CC2)cc1 (stereo not drawn)	KCNQ1 inh 13 | KCNQ1 block val 108 | CHO Tl flux inactive | KCNQ1 APC inh inactive | KCNQ2 spec 84% | KCNQ1-KCNE1 inh 80%
Cc1ccc(C(=O)C(C)OC(=O)Cc2n[nH]c(=O)c3ccccc23)cc1 (stereo not drawn)	none
